{"data": "Experimental data collected from several papers", "observed": "cell growth or viability", "note": "Lines come from different studies, so protocols differ. pEC50, pIC50: −log10 of the molar value."}
{"SMILES": "COc1cccc(NC(=O)CN2C(=O)/C(=C/c3cccs3)SC2=S)c1", "cell line": "A549", "technique": "MTT", "tested at": "10 µM", "quantity": "inhibition", "result": "12.4%"}
{"SMILES": "COc1cccc(Oc2ccccc2NC(=O)CNC(=O)c2cccc3ccccc23)c1", "cell line": "OVCAR-4", "technique": "SRB", "time": "48 h", "quantity": "GI50", "result": "776 nM"}
{"SMILES": "Cn1nnc2c(C(N)=O)ncn2c1=O", "cell line": "AZ-521", "quantity": "pEC50", "result": 3.76}
{"SMILES": "O=C(CN1C(=O)/C(=C/c2ccccc2)SC1=S)Nc1ccccc1", "cell line": "A549", "technique": "MTT", "tested at": "10 µM", "quantity": "inhibition", "result": "43.3%"}
{"SMILES": "COc1ccc(-c2ccc(-c3ccc(C(=N)N)nc3)s2)cc1Cl", "cell line": "OVCAR-4", "technique": "SRB", "quantity": "GI50", "result": "1740 nM"}
{"SMILES": "O=C1Nc2ccccc2C1=NNc1nnc2n1N=C(c1ccccc1)CS2", "cell line": "OVCAR-4", "technique": "SRB", "tested at": "10 µM", "quantity": "inhibition", "result": "41%"}
{"SMILES": "COc1cc(-c2ccc(-c3ccc(C(=N)N)nc3)s2)cc(OC)c1OC", "cell line": "OVCAR-4", "technique": "SRB", "quantity": "GI50", "result": "2690 nM"}
{"SMILES": "CCOc1ccc(/C=C2\\SC(=S)N(CC(=O)Nc3ccccc3)C2=O)cc1", "cell line": "A549", "technique": "MTT", "tested at": "10 µM", "quantity": "inhibition", "result": "48.2%"}
{"SMILES": "CC(C)C[C@H](NC(=O)[C@H](Cc1ccccc1)NC(=O)c1cnccn1)B(O)O", "cell line": "HCC38", "technique": "ATP luminescence", "quantity": "pIC50", "result": 8.00}
{"SMILES": "NC(=O)c1cc(Cl)ccc1NC(=O)COc1ccccc1", "cell line": "OVCAR-4", "quantity": "GI50", "result": "> 100000 nM"}
